Results reported in ChEMBL document CHEMBL5506013, “Mitochondria-Selective Dicationic Small-Molecule Ligand Targeting G-Quadruplex Structures for Human Colorectal Cancer Therapy” (J Med Chem, 2024).
pIC50, pKd: −log10 of the molar value. Calls of active or inactive are those of the source. The rule behind the calls is not given here.

Tests used:
[1] = Toxicity in BALB/c nude mouse assessed as effect on liver at 5 mg/kg, iv measured after 16 hrs post injection by H and E staining based analysis; type: organism-based; conditions: in vivo
[2] = Drug localization in nucleus of human HCT-116 cells at 4 uM measured upto 12 hrs by hoechst33342 staining based live cell imaging analysis; type: ADME, subcellular; conditions: hct-116, 12 h
[3] = Toxicity in BALB/c nude mouse assessed as effect on spleen at 5 mg/kg, iv measured after 16 hrs post injection by H and E staining based analysis; type: organism-based; conditions: in vivo
[4] = test system: HCT-116; test: Inhibition of cell migration in human HCT-116 cells at upto 4 uM measured after 72 hrs by transwell assay relative to control; type: functional; conditions: up to 4 µM
Procedure, shortened: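 Transwell migration of HCT116 cells treated for 72 h at 0, 1, 2 or 4 uM, imaged at 100x and quantified; mean ± SD.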

[5] = test system: Quadruplex DNA; test: Binding affinity to Mut 55 G4 DNA (unknown origin) assessed as increase in fluorescence intensity by fluorescence spectrophotometric analysis; type: nucleic-acid assay
Procedure, shortened: (§1)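 Oligonucleotides were pre-annealed at 95 °C for 10 min, then cooled slowly. Ligand (5 uM) was mixed with 20 uM DNA in buffer. Emission was collected over 550–800 nm, and enhancement was taken at 650 nm as F/F0.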

[6] = Toxicity in BALB/c nude mouse assessed as effect on kidney at 5 mg/kg, iv measured after 16 hrs post injection by H and E staining based analysis; type: organism-based; conditions: in vivo
[7] = test system: HCT-116; test: Inhibition of cell proliferation in human HCT-116 cells at 4 uM measured after 7 days by colony formation assay relative to control; type: functional; conditions: HCT-116, 168 h, time 7 day
Procedure, shortened: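 Colony formation: HCT116 cells treated for 7 days at 0, 1, 2 or 4 uM, colonies counted and quantified; mean ± SD.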

[8] = test system: HFF-1; test: Downregulation of ND2 mRNA level in human HFF-1 cells at 0 to 4 uM measured after 48 hrs by qRT-PCR analysis; type: functional, cell-based; conditions: dose 0-4 µM
[9] = test system: HCT-116; test: Downregulation of COX3 protein level in human HCT-116 cells at upto 4 uM incubated for 48 hrs by Western blot analysis; type: functional, cell-based
[10] = test system: HCT-116; test: Downregulation of CYTB protein level in human HCT-116 cells at upto 4 uM incubated for 48 hrs by Western blot analysis; type: functional, cell-based
[11] = Antiproliferative activity against human BJ cells measured after 48 hrs by MTT assay; type: toxicity, cell-based; conditions: BJ cells
Procedure, shortened: (§2)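 Cells exposed to the ligands for 48 h. Viability was read by MTT, and the IC50 was derived from the response.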

[12] = test system: HCT-116; test: Downregulation of mitochondrial respiratory chain complex III level in human HCT-116 cells at upto 4 uM measured after 48 hrs by Western blot analysis; type: functional, cell-based
[13] = test system: DNA; test: Binding affinity to HP19 DNA (non-G4 DNA) (unknown origin) assessed as increase in fluorescence intensity by fluorescence spectrophotometric analysis; type: nucleic-acid assay; procedure, shortened: as §1
[14] = test system: DNA; test: Binding affinity to SS19 DNA (non-G4 DNA) (unknown origin) assessed as change in melting temperature at 5 uM by circular dichroism spectroscopic analysis; type: nucleic-acid assay
[15] = Toxicity in BALB/c nude mouse assessed as change in mean red blood cell hemoglobin concentration at 5 mg/kg, iv administered every two days for 16 days; type: organism-based; conditions: in vivo, 384 h, time 16 day
Procedure, shortened: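 HCT116 xenograft-bearing male Balb/c nude mice (6/group) dosed iv at 5 mg/kg every two days or with PBS. Whole blood collected at sacrifice on day 16 for hematology parameters.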

[16] = Drug localization in human HCT-116 cells by measuring red foci at 4 uM incubated for 1 hr in presence of DNA I by hoechst33342 staining based analysis; type: ADME, cell-based; conditions: hct-116, 1 h
Procedure, shortened: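 Live HCT116 cells loaded with ligand 4 uM for 1 h and Hoechst33342 1 uM for 30 min, then fixed. Fixed cells digested with 200 units DNase I or RNase A for 3 h. Red foci imaged by confocal microscopy in 100 cells. Mean ± SEM, t test.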

[17] = test system: HCT-116; test: Downregulation of ATP6 protein level in human HCT-116 cells at upto 4 uM incubated for 48 hrs by Western blot analysis; type: functional, cell-based
[18] = target: DNA; test: Binding affinity to HP19 DNA (non-G4 DNA) (unknown origin) assessed as dissociation constant measured upto 450 secs by surface plasmon resonance assay; type: nucleic-acid assay
Procedure, shortened: (§3)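 Surface plasmon resonance in buffer at 25 °C. Four G4-mtDNAs (Mito 78, Mito 55, Mito 29, Mito 0.5-16) and the hairpin HP19 served as substrates. Kd was derived from the sensorgrams.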

[19] = target: Quadruplex DNA; test: Binding affinity to mito 29 G4 DNA (unknown origin) assessed as dissociation constant measured upto 450 secs by surface plasmon resonance assay; type: nucleic-acid assay; procedure, shortened: as §3
[20] = test system: DNA; test: Binding affinity to HP19 DNA (non-G4 DNA) (unknown origin) assessed as change in melting temperature at 5 uM by circular dichroism spectroscopic analysis; type: nucleic-acid assay
[21] = test system: HCT-116; test: Downregulation of ATP8 protein level in human HCT-116 cells at upto 4 uM incubated for 48 hrs by Western blot analysis; type: functional, cell-based
[22] = test system: HCT-116; test: Downregulation of ND6 protein level in human HCT-116 cells at upto 4 uM incubated for 48 hrs by Western blot analysis; type: functional, cell-based
[23] = test system: Quadruplex DNA; test: Binding affinity to Mito 55 G4 DNA (unknown origin) assessed as change in melting temperature at 5 uM by circular dichroism spectroscopic analysis; type: nucleic-acid assay
[24] = test system: HCT-116; test: Downregulation of mitochondrial respiratory chain complex II level in human HCT-116 cells at upto 4 uM measured after 48 hrs by Western blot analysis; type: functional, cell-based
[25] = test system: HepG2; test: Antiproliferative activity against human HepG2 cells measured after 48 hrs by MTT assay; type: functional, cell-based; conditions: HepG2, 48 h; procedure, shortened: as §2
[26] = test system: HCT-116; test: Induction of mitochondrial permeability transition pore opening in human HCT-116 cells measured after 48 hrs by calcein-AM staining based assay; type: functional, cell-based; conditions: dose <= 4.0 µM
[27] = test system: HCT-116; test: Induction of morphological changes in human HCT-116 cells at 4 uM by microscopy based analysis; type: functional, cell-based
Procedure, shortened: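 HCT116 and HFF1 cells treated with ligand at 4 uM alongside untreated controls. Morphology examined by microscopy at 100x.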

[28] = test system: HCT-116; test: Downregulation of ND3 mRNA level in human HCT-116 cells at 0 to 4 uM measured after 48 hrs by qRT-PCR analysis; type: functional, cell-based; conditions: dose 0-4 µM
[29] = test system: Quadruplex DNA; test: Binding affinity to Mito 78 G4 DNA (unknown origin) assessed as change in melting temperature at 5 uM by circular dichroism spectroscopic analysis; type: nucleic-acid assay
[30] = test system: HCT-116; test: Upregulation of p53 level in human HCT-116 cells at upto 4 uM measured after 72 hrs by Western blot analysis; type: functional, cell-based
[31] = test system: HCT-116; test: Downregulation of Ki67 expression level in human HCT-116 cells at upto 4 uM measured after 72 hrs by immunofluorescence analysis; type: functional, cell-based
Procedure, shortened: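 HCT116 cells treated with ligand at 0-4 uM for 72 h. Lamin B1 and Ki67 imaged by immunofluorescence (excitation 635 nm), or lamin B1 probed on Western blot with β-actin as loading control.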

[32] = test system: HFF-1; test: Downregulation of ND1 gene expression in human HFF-1 cells at 0 to 4 uM measured after 48 hrs by q-PCR analysis; type: functional, cell-based; conditions: dose 0-4 µM
[33] = test system: HCT-116; test: Downregulation of ND4 protein level in human HCT-116 cells at upto 4 uM incubated for 48 hrs by Western blot analysis; type: functional, cell-based

## C(=C\c1ccc2ccccc2[n+]1CCCCCCCC[n+]1c(/C=C/c2ccc(N3CCCCC3)cc2)ccc2ccccc21)/c1ccc(N2CCCCC2)cc1.[I-].[I-]
[1]
  Activity: Non-Toxic
[2]
  Drug uptake: Not Active
[3]
  Activity: Non-Toxic
[4]
  inhibition (INH): 40%
[5]
  Activity: inactive
[6]
  Activity: Non-Toxic
[7]
  inhibition at 4 µM: 100%
[8]
  Activity: Active
[9]
  Activity: Active
[10]
  Activity: Active
[11]
  IC50 at 48 h: > 40000 nM
[12]
  Activity: Active
[13]
  Activity: inactive
[14]
  ΔTm: 0.5 °C
[15]
  Activity: Non-Toxic
[16]
  Drug uptake: Not Active
[17]
  Activity: Active
[18]
  pKd: < 5.70
[19]
  pKd: 6.96
[20]
  ΔTm: 0.5 °C
[21]
  Activity: Active
[22]
  Activity: Active
[23]
  ΔTm: 3.6 °C
[24]
  Activity: Active
[25]
  pIC50: < 4.40
[26]
  Activity: Dose-Dependent Effect
[27]
  Activity: Active
[28]
  Activity: Active
[29]
  ΔTm: 11.3 °C
[30]
  Activity: Active
[31]
  Activity: Active
[32]
  Activity: inactive
[33]
  Activity: Active
